Assay [1] relates to Bacillus anthracis. As to the kind of experiment: Antimicrobial activity against Bacillus anthracis Sterne vegetative cells by broth microdilution method. The class given is functional.
The test system of assay [2] is Bacillus anthracis. In words: Antimicrobial activity against Bacillus anthracis Sterne spores by broth microdilution method. The class given is functional.
For assay [3], the system named is Bacillus subtilis. As to the kind of experiment: Inhibition of RNA synthesis in Bacillus subtilis BD54 at 5 X MIC by [5-3H]uridine incorporation assay. The class given is functional. The method, boiled down:
(§1)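 Precursors were [methyl-3H]thymidine (DNA), [5-3H]uridine (RNA), L-[4,5-3H]leucine (protein) and N-acetyl-D-[1-3H]glucosamine (cell wall). Samples taken over time, precipitated with equal volume of ice-cold 20% TCA, filtered on glass fibre, and counted. cpm plotted against time.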

In assay [4] the test system is Bacillus subtilis. As to the kind of experiment: Inhibition of DNA synthesis in Bacillus subtilis BD54 at 5 X MIC by [3H]thymidine incorporation assay. In kind it is functional, organism-based. Put shortly: as §1
For assay [5], the system named is Bacillus subtilis. As to the kind of experiment: Inhibition of cell wall synthesis in Bacillus subtilis BD54 at 5 X MIC by N-acetyl-D-[1-3H] glucosamine incorporation assay. The class given is functional. Put shortly: as §1
The subject of assay [6] is Bacillus subtilis. In words: Inhibition of protein synthesis in Bacillus subtilis BD54 at 5 X MIC by L-[4,5-3H]leucine incorporation assay. In kind it is functional, organism-based. Put shortly:
as §1

Structures are written as SMILES. Values after ≈ are worked out from the molar mass of the structure shown. Active and inactive are the calls of the source. The rule behind the calls is not given here. A value given as a limit tells only on which side of the number the result lay.

As to `O=C(Nc1ccc(C2=NCCN2)cc1)c1cc2ccc(C3=NCCN3)cc2[nH]1`, the MIC in assay [1] was found to be 17.8 µg/mL (≈ 47.8 µM); in assay [2], 8.9 µg/mL (≈ 23.9 µM).

As for `N/C(=N\O)c1ccc2oc(/C=C/c3cc4cc(/C(N)=N/O)ccc4o3)cc2c1`, the MIC in assay [1] and in assay [2] was greater than 23 µg/mL in each case.

For `c1cc(-c2nc3cc(-c4nc5ccc(C6=NCCN6)cc5[nH]4)ccc3[nH]2)ccc1C1=NCCN1`, the minimum inhibitory concentration (MIC) in assay [1] worked out at 22.3 µg/mL (≈ 49.9 µM); in assay [2], 1.4 µg/mL (≈ 3.14 µM).

For `CN[C@H](CC(C)C)C(=O)N[C@H]1C(=O)N[C@@H](CC(N)=O)C(=O)N[C@H]2C(=O)N[C@H]3C(=O)N[C@H](C(=O)N[C@H](C(=O)O)c4cc(O)cc(O)c4-c4cc3ccc4O)[C@H](O)c3ccc(c(Cl)c3)Oc3cc2cc(c3O[C@@H]2O[C@H](CO)[C@@H](O)[C@H](O)[C@H]2O[C@H]2C[C@](C)(N)[C@H](O)[C@H](C)O2)Oc2ccc(cc2Cl)[C@H]1O`, the inhibition entry in assay [3], in assay [4], in assay [5] and in assay [6] was “Active” each time.

Take `N=C(N)N/N=C/c1ccc2cc(-c3ccc(/C=N/N=C(N)N)cc3)sc2c1`: the MIC worked out at 18 µg/mL (≈ 47.6 µM) in assay [1] and 4.5 µg/mL (≈ 11.9 µM) in assay [2].

For the compound `N=C(N)c1ccc(/C=C/c2cc3cc(C(=N)N)ccc3[nH]2)cc1`, the MIC in assay [1] was greater than 15 µg/mL; in assay [2], 15 µg/mL (≈ 49.4 µM).

Regarding `N=C(N)c1ccc2cc(/C=C/c3cc4ccc(C(=N)N)cc4o3)oc2c1`, the MIC in assay [1] was 17 µg/mL (≈ 49.4 µM); in assay [2], 8.3 µg/mL (≈ 24.1 µM).

For `N=C(N)c1ccc(-c2cc3ccc(C(=N)N)cc3s2)cc1`, the MIC in assay [1] and in assay [2] was greater than 19 µg/mL throughout.
